Results from ChEMBL document CHEMBL3872254, “Design, synthesis and biological evaluation of alkylamino biphenylamides as Hsp90 C-terminal inhibitors” (Bioorg Med Chem, 2017).
The source made the active and inactive calls. No cut-off for these calls is given here.

Key:
[1] = Anti-proliferative activity against ER positive human MCF7 cells measured after 72 hrs by MTS/PMS assay; format: functional, cell-based; settings: MCF7, 72 h
Outline: (§1)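 Cells grown in 1:1 Advanced DMEM/F12 with non-essential amino acids, 2 mM L-glutamine, penicillin/streptomycin, 10% FBS, 37 °C, 5% CO2; seeded 2000/well, attached overnight. Compound added in DMSO (1% final), 72 h incubation; viable cells by MTS/PMS. 1% DMSO wells set as 100% proliferation; IC50 from separate experiments run in triplicate, mean ± SD of at least two experiments.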

[2] = Anti-proliferative activity against human SKBR3 cells over-expressing Her2 measured after 72 hrs by MTS/PMS assay; format: functional, cell-based; settings: SK-BR-3, 72 h; outline: as §1
[3] = target: T1, Heat shock protein HSP90 (Homo sapiens) (UniProt P07900+P08238); test: Inhibition of C-terminal Hsp90 in human PC3MM2 cells assessed as decrease in Hsp90-dependent refolding of thermally denatured luciferase at 0.1 to 100 uM; format: cell-based
Outline: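 Hsp90-dependent luciferase refolding measured in PC3-MM2 cells; compounds tested at 0.1−100 μM against DMSO vehicle, with a reference Hsp90 inhibitor as positive control.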

[4] = target: T1, Heat shock protein HSP90 (Homo sapiens); test: Inhibition of C-terminal Hsp90 in human MCF7 cells assessed as degradation of Her2 measured after 24 hrs by Western blot method; format: cell-based
Outline: (§2)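 MCF-7 cells cultured as for proliferation, exposed to compound in DMSO (1% final) for 24 h alongside geldanamycin 0.5 μM and DMSO controls. Harvested in cold PBS, lysed 1 h on ice in RIPA with 1 mM PMSF, 2 mM orthovanadate, protease inhibitors; cleared 14000g 10 min 4 °C. BCA-normalized 20 μg protein, reducing SDS-PAGE, nitrocellulose, specific antibodies, HRP secondary, chemiluminescence.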

[5] = target: T1, Heat shock protein HSP90 (Homo sapiens); test: Inhibition of C-terminal Hsp90 in human MCF7 cells assessed as degradation of Raf-1 measured after 24 hrs by Western blot method; format: cell-based; outline: as §2
[6] = Effect on actin expression in human MCF7 cells at 0.2 to 10 uM measured after 24 hrs by Western blot method; format: ADME, cell-based; settings: mcf7, 24 h; outline: as §2
[7] = target: T1, Heat shock protein HSP90 (Homo sapiens); test: Inhibition of C-terminal Hsp90 in human MCF7 cells assessed as degradation of Akt measured after 24 hrs by Western blot method; format: cell-based; outline: as §2

Row | Compound | IC50 [1] | IC50 [2] | also measured
1 | COc1cccc(-c2cc(C(=O)Nc3ccc(-c4ccc(OC5CCN(C)CC5)c(OCCCN(C)C)c4)cc3)ccc2OC)c1 | 1050 nM | 750 nM | 
2 | COc1cccc(-c2cc(C(=O)Nc3ccc(-c4ccc(OC5CCN(C)CC5)cc4OCCCN4C(=O)c5ccccc5C4=O)cc3)ccc2OC)c1 | 1430 nM | 3130 nM | 
3 | COc1cccc(-c2cc(C(=O)Nc3ccc(-c4ccc(OC5CCN(C)CC5)cc4)cc3O)ccc2OC)c1 | 710 nM | 910 nM | 
4 | COc1cccc(-c2cc(C(=O)Nc3ccc(-c4ccc(OC5CCN(C)CC5)cc4)cc3OCCN(C)C)ccc2OC)c1 | 810 nM | 840 nM | 
5 | COc1cccc(-c2cc(C(=O)Nc3ccc(-c4ccc(OC5CCN(C)CC5)c(O)c4)cc3)ccc2OC)c1 | 1220 nM | 1560 nM | 
6 | COc1cccc(-c2cc(C(=O)Nc3ccc(-c4ccc(OC5CCN(C)CC5)cc4OCCCCN(C)C)cc3)ccc2OC)c1 | 1120 nM | 1270 nM | 
7 | COc1cccc(-c2cc(C(=O)Nc3ccc(-c4ccc(OC5CCN(C)CC5)cc4)c(O)c3)ccc2OC)c1 | 1800 nM | 3430 nM | 
8 | COc1cccc(-c2cc(C(=O)Nc3ccc(-c4ccc(OC5CCN(C)CC5)cc4OC4CCCCC4)cc3)ccc2OC)c1 | 2360 nM | 3240 nM | 
9 | COc1cccc(-c2cc(C(=O)Nc3ccc(-c4ccc(OC5CCN(C)CC5)cc4O)cc3)ccc2OC)c1 | 4070 nM | 3550 nM | 
10 | COc1cccc(-c2cc(C(=O)Nc3ccc(-c4ccc(OC5CCN(C)CC5)cc4OCCCOC(C)=O)cc3)ccc2OC)c1 | 2490 nM | 1960 nM | 
11 | COc1cccc(-c2cc(C(=O)Nc3ccc(-c4ccc(OC5CCN(C)CC5)cc4OCCN(C)C)cc3)ccc2OC)c1 | 1040 nM | 390 nM | inhibition [3]: Active
12 | COc1cccc(-c2cc(C(=O)Nc3ccc(-c4ccc(OC5CCN(C)CC5)cc4)c(OCCN(C)C)c3)ccc2OC)c1 | 790 nM | 650 nM | 
13 | COc1cccc(-c2cc(C(=O)Nc3ccc(-c4ccc(OC5CCN(C)CC5)cc4)cc3OCCCN(C)C)ccc2OC)c1 | 750 nM | 690 nM | 
14 | COCOc1cc(-c2ccc(NC(=O)c3ccc(OC)c(-c4cccc(OC)c4)c3)cc2)ccc1OC1CCN(C)CC1 | 990 nM | 820 nM | 
15 | COc1cccc(-c2cc(C(=O)Nc3ccc(-c4ccc(OC5CCN(C)CC5)cc4OCCCO)cc3)ccc2OC)c1 | 3110 nM | 3870 nM | 
16 | COc1cccc(-c2cc(C(=O)Nc3ccc(-c4ccc(OC5CCN(C)CC5)c(OCCN(C)C)c4)cc3)ccc2OC)c1 | 700 nM | 400 nM | 
17 | COc1cccc(-c2cc(C(=O)Nc3ccc(-c4ccc(OC5CCN(C)CC5)cc4)cc3)ccc2OC)c1 | 710 nM | 470 nM | 
18 | COc1cccc(-c2cc(C(=O)Nc3ccc(-c4ccc(OC5CCN(C)CC5)cc4OCCCN(C)C)cc3)ccc2OC)c1 | 840 nM | 340 nM | inhibition [4]: Dose-dependent effect; inhibition [3]: Active; inhibition [5]: Dose-dependent effect; Activity [6]: Non-Toxic; inhibition [7]: Dose-dependent effect
19 | COCOc1cc(OC2CCN(C)CC2)ccc1-c1ccc(NC(=O)c2ccc(OC)c(-c3cccc(OC)c3)c2)cc1 | 1380 nM | 1140 nM | 
20 | COc1cccc(-c2cc(C(=O)Nc3ccc(-c4ccc(OC5CCN(C)CC5)cc4)c(OCCCN(C)C)c3)ccc2OC)c1 | 670 nM | 550 nM | 
21 | COc1cccc(-c2cc(C(=O)Nc3ccc(-c4ccc(OC5CCN(C)CC5)cc4OC4CCN(C)CC4)cc3)ccc2OC)c1 | 2540 nM | 1160 nM | 
